Test results reported in ChEMBL document CHEMBL3098097, “Design, synthesis and evaluation of 7-azaindazolyl-indolyl-maleimides as glycogen synthase kinase-3β (GSK-3β) inhibitors” (Eur J Med Chem, 2013).
Active and inactive are the calls of the source. The calls are words filed in the database; no cut-off is given here.

Experiments:
[1] = molecular target: T1, Glycogen synthase kinase-3 beta (Homo sapiens, UniProt P49841); test: Inhibition of recombinant GST-tagged GSK-3beta (unknown origin) expressed in Escherichia coli BL21 assessed as phosphate incorporation in CREB
Target sequence in this assay (P49841 whole entry): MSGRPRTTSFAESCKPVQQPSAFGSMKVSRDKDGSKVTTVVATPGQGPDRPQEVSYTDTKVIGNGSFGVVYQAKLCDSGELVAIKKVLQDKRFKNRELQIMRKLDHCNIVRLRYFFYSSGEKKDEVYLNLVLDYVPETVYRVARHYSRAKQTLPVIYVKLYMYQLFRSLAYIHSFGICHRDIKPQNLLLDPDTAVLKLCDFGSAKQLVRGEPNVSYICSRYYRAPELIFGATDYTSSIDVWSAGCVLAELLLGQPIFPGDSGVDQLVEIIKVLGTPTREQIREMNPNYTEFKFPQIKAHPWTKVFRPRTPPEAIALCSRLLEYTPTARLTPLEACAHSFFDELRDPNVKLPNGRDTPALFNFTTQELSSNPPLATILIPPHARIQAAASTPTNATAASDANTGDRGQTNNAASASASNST

[2] = molecular target: Mitogen-activated protein kinase 3 (Homo sapiens, UniProt P27361); test: Inhibition of recombinant ERK1 (unknown origin) expressed in Escherichia coli
Summary of the method: (§1)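 E. coli-expressed recombinant kinase tested in a Z'-LYTE kinase assay kit.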

[3] = molecular target: T1, Glycogen synthase kinase-3 beta; test: Inhibition of GSK-3beta in human SH-SY5Y cells assessed as reduction of amyloid beta (25 to 35)-induced Tau hyperphosphorylation at Ser396 at 10 uM incubated for 1 hr prior to amyloid beta (25 to 35) induction measured after 6 hrs by Western blotting analysis; format: cell-based
Summary of the method: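 SH-SY5Y cells (ATCC) in 1:1 DMEM:Ham's F12 with 10% FBS and 1% penicillin/streptomycin, 5% CO2. Grown to ~80% confluence, serum-deprived 12 h, inhibitor added 1 h before Aβ25–35 for another 6 h. Lysed in SDS loading buffer, run on 10% SDS-PAGE, blotted to PVDF, probed with rabbit anti-Tau pS396, ECL detection.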
Target sequence in this assay (P49841 whole entry, looked up): as the sequence (P49841 whole entry) above

[4] = molecular target: Dual specificity mitogen-activated protein kinase kinase 1 (Homo sapiens, UniProt Q02750); test: Inhibition of recombinant MEK1 (unknown origin) expressed in Escherichia coli; summary of the method: as §1
Aurora kinase A = molecular target: T2, Aurora kinase A (Homo sapiens, UniProt O14965); test: Inhibition of recombinant aurora kinase A (unknown origin) expressed in Escherichia coli; summary of the method: as §1
T2 sequence (O14965 whole entry): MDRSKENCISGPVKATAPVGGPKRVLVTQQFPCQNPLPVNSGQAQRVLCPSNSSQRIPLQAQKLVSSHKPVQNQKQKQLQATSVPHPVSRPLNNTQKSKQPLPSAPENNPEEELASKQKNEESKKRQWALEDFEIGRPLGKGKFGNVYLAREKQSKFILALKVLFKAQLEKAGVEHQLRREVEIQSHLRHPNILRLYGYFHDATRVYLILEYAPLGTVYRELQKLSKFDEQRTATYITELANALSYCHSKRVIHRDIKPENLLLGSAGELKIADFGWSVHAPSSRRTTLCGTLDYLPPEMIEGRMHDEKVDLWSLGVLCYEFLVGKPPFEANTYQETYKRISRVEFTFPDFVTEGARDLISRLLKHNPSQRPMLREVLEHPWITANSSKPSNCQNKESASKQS

[5] = molecular target: T3, Inhibitor of nuclear factor kappa-B kinase subunit beta (Homo sapiens, UniProt O14920); test: Inhibition of recombinant IKK2 (unknown origin) expressed in baculovirus expression system
T3 sequence (O14920 whole entry): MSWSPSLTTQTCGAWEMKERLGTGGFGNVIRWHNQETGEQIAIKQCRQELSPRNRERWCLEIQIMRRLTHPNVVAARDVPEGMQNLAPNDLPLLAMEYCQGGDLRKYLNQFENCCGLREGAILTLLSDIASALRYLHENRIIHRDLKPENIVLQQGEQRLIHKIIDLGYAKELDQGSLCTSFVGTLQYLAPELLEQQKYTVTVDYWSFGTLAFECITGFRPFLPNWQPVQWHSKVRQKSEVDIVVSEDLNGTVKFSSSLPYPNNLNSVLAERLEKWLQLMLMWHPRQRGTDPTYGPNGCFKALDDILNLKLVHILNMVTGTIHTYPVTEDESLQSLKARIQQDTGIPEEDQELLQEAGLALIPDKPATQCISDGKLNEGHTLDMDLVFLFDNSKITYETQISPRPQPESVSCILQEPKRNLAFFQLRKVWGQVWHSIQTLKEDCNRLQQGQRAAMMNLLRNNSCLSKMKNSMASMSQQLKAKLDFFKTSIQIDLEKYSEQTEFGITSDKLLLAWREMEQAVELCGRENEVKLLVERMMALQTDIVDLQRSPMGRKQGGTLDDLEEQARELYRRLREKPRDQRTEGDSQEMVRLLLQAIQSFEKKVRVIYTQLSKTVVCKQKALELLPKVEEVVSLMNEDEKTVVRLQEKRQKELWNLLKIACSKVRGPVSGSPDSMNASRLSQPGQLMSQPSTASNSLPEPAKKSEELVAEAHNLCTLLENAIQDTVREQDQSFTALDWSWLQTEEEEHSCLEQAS
Summary of the method: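 Recombinant kinase expressed in the Bac-to-Bac baculovirus system, tested in a Z'-LYTE kinase assay kit.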

[6] = molecular target: T4, Protein kinase C epsilon type (Homo sapiens, UniProt Q02156); test: Inhibition of recombinant PKCE (unknown origin) expressed in baculovirus expression system
T4 sequence (Q02156 whole entry): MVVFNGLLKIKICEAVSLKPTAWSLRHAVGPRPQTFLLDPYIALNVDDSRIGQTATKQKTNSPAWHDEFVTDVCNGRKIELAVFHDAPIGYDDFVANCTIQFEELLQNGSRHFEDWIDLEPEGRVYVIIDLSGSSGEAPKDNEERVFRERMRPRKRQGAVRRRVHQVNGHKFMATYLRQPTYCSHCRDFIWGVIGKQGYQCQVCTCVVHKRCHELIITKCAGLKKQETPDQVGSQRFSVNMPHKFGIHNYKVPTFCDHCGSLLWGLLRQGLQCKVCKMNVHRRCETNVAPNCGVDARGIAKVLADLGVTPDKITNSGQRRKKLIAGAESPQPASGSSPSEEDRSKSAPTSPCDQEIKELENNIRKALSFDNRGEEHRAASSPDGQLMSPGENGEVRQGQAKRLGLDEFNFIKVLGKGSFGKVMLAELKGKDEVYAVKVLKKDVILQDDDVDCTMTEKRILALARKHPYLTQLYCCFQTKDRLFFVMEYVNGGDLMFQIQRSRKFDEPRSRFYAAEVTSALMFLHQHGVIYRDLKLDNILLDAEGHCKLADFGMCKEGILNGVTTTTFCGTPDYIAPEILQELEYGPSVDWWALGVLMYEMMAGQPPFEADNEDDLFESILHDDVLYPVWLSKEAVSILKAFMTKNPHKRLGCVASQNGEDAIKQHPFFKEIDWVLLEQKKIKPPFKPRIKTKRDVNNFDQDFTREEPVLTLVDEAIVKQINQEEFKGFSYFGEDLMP

[7] = molecular target: T1, Glycogen synthase kinase-3 beta; test: Inhibition of recombinant GST-tagged GSK-3beta (unknown origin) expressed in Escherichia coli BL21 assessed as phosphate incorporation in CREB at 20 ug/mL relative to control
Summary of the method: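 GST-GSK-3β expressed in E. coli BL21-CodonPlus (DE3), purified by GSTrap and thrombin-cleaved. Activity measured by Z'-LYTE kinase assay at 50 nM final enzyme. Run in triplicate with blanks subtracted. Activity given as pmol phosphate incorporated into CREB per minute or as percent of maximal activity.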
Target sequence in this assay (P49841 whole entry, looked up): as the sequence (P49841 whole entry) above

Mitogen-activated protein kinase 3, sequence (P27361 whole entry): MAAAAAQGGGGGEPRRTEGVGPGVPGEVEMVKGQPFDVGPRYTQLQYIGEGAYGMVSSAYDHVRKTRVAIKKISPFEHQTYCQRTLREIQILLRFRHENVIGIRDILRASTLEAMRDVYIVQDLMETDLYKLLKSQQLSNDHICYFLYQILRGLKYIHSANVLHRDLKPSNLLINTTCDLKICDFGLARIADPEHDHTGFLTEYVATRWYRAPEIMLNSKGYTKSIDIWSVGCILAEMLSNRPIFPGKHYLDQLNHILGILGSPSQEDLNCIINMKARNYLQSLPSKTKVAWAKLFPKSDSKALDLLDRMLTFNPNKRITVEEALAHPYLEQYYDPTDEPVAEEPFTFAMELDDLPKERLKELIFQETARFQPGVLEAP
Dual specificity mitogen-activated protein kinase kinase 1, sequence (Q02750 whole entry): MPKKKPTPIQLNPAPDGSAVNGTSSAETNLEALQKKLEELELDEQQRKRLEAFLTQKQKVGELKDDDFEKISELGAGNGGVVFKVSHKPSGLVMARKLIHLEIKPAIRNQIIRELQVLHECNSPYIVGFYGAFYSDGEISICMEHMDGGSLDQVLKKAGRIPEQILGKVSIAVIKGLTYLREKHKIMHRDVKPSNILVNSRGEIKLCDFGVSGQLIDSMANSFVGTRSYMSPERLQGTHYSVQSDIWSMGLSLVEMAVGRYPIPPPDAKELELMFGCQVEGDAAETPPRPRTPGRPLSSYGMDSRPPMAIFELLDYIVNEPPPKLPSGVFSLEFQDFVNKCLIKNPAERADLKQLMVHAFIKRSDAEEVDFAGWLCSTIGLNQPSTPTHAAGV

SMILES | IC50 [1] [µM] | inhibition [3] | other results
CN1CCN(CCCn2nc(C3=C(c4cn(C)c5ccccc45)C(=O)NC3=O)c3cccnc32)CC1 | 3.34 |  | 
C=Cn1cc(C2=C(c3nn(CCCN4CCOCC4)c4ncccc34)C(=O)NC2=O)c2ccccc21 | 8.84 |  | 
Cn1cc(C2=C(c3nn(CCn4ccnc4)c4ncccc34)C(=O)NC2=O)c2ccccc21 | 0.81 | Active | IC50 [2]: > 40 µM; IC50 [4]: > 40 µM; IC50 (Aurora kinase A): > 40 µM; IC50 [5]: > 40 µM; IC50 [6]: > 40 µM
O=C1NC(=O)C(c2nn(CCCN3CCOCC3)c3ncccc23)=C1c1cn(Cc2ccccc2)c2ccccc12 | 1.9 |  | 
CC(C)CN1C(=O)C(c2c[nH]c3ccccc23)=C(c2n[nH]c3ncccc23)C1=O |  |  | inhibition [7]: 45.7%
O=C1NC(=O)C(c2nn(CCCN3CCOCC3)c3ncccc23)=C1c1cn(CCCn2ccnc2)c2ccccc12 | 0.68 | inactive | 
C=CCn1cc(C2=C(c3nn(CCCN4CCOCC4)c4ncccc34)C(=O)NC2=O)c2ccccc21 | 0.96 |  | 
Cn1cc(C2=C(c3nn(CCCN4CCCCC4)c4ncccc34)C(=O)NC2=O)c2ccccc21 | 2.66 |  | 
CC(C)n1cc(C2=C(c3nn(CCCN4CCOCC4)c4ncccc34)C(=O)NC2=O)c2ccccc21 | 0.38 | Active | IC50 [2]: > 40 µM; IC50 [4]: > 40 µM; IC50 (Aurora kinase A): > 40 µM; IC50 [5]: > 40 µM; IC50 [6]: > 40 µM
NC(=O)NN1C(=O)C(c2c[nH]c3ccccc23)=C(c2n[nH]c3ncccc23)C1=O |  |  | inhibition [7]: -6.81%
Cn1cc(C2=C(c3n[nH]c4ncccc34)C(=O)NC2=O)c2ccccc21 | 12.3 |  | 
CN(C)CCCn1nc(C2=C(c3cn(C)c4ccccc34)C(=O)NC2=O)c2cccnc21 | 5.69 |  | 
O=C1C(c2c[nH]c3ccccc23)=C(c2n[nH]c3ncccc23)C(=O)N1c1ccccc1 |  |  | inhibition [7]: 4.14%
NC(=S)NN1C(=O)C(c2c[nH]c3ccccc23)=C(c2n[nH]c3ncccc23)C1=O |  |  | inhibition [7]: 33.7%
O=C1NC(=O)C(c2nn(CCCN3CCOCC3)c3ncccc23)=C1c1cn(CCCN2CCOCC2)c2ccccc12 | 1.29 | inactive | 
Cn1cc(C2=C(c3nn(CCCN4CCOCC4)c4ncccc34)C(=O)NC2=O)c2ccccc21 | 0.75 | Active | 
O=C1NC(=O)C(c2nn(CCCN3CCOCC3)c3ncccc23)=C1c1c[nH]c2ccccc12 | 0.83 | Active | 
Cn1cc(C2=C(c3nn(CCCn4ccnc4)c4ncccc34)C(=O)NC2=O)c2ccccc21 | 4.89 |  | 
Cn1cc(C2=C(c3nn(CCCCN4CCOCC4)c4ncccc34)C(=O)NC2=O)c2ccccc21 | 0.46 |  | 
Cn1cc(C2=C(c3nn(CCCCn4ccnc4)c4ncccc34)C(=O)NC2=O)c2ccccc21 | 0.96 |  | 
O=CNN1C(=O)C(c2c[nH]c3ccccc23)=C(c2n[nH]c3ncccc23)C1=O |  |  | inhibition [7]: -7.42%
Cn1cc(C2=C(c3nn(CCCO)c4ncccc34)C(=O)NC2=O)c2ccccc21 | 1.09 | Active | 
NN1C(=O)C(c2c[nH]c3ccccc23)=C(c2n[nH]c3ncccc23)C1=O |  |  | inhibition [7]: 28.6%
O=C1NC(=O)C(c2n[nH]c3ncccc23)=C1c1c[nH]c2ccccc12 | 7.31 |  | 
Cn1cc(C2=C(c3nn(CCN4CCOCC4)c4ncccc34)C(=O)NC2=O)c2ccccc21 | 0.36 | Active | IC50 [2]: > 40 µM; IC50 [4]: > 40 µM; IC50 (Aurora kinase A): > 40 µM; IC50 [5]: > 40 µM; IC50 [6]: > 40 µM
COC(=O)CN1C(=O)C(c2c[nH]c3ccccc23)=C(c2n[nH]c3ncccc23)C1=O |  |  | inhibition [7]: 51.5%
